Experimental data published in ChEMBL document CHEMBL2177096, “Sulfonyl fluoride inhibitors of fatty acid amide hydrolase” (J Med Chem, 2012).

Tests used:
[1] = Inhibition of rat FAAH deltaTM mutant expressed in Escherichia coli using AAMCA as substrate after 15 mins by medium throughput fluorescent assay
[2] = target: Cannabinoid receptor 2 (Mus musculus, UniProt P47936); test: Displacement of [3H]CP-55,940 from mouse CB2 receptor expressed in HEK293 cells; type: cell-based
Method in brief: (§1)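 Membranes from rat brain (CB1) or from HEK293 cells overexpressing mouse CB2 were used, with [3H]CP-55,940 as radioligand. Data fitted by nonlinear regression. Ki values come from three independent experiments run in duplicate and are given as the mean of the three.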

[3] = target: Cannabinoid receptor 1 (Rattus norvegicus, UniProt P20272); test: Displacement of [3H]CP-55,940 from CB1 receptor in rat brain homogenates; type: tissue-based; method in brief: as §1
[4] = organism: Rattus norvegicus; test: Irreversible inhibition of rat FAAH deltaTM mutant expressed in Escherichia coli assessed as recovery of enzyme activity using AAMCA as substrate at 40 times IC50 treated for 1 hr measured after 80 mins of rapid dilution by medium throughput fluorescent assay; set-up: scale not given: the % may be the effect or the level left
[5] = Inhibition of human FAAH deltaTM mutant expressed in Escherichia coli using AAMCA as substrate after 15 mins by medium throughput fluorescent assay
[6] = target: T1, Monoglyceride lipase (Homo sapiens, UniProt Q99685); test: Inhibition of recombinant human hexahistidine-tagged MGL expressed in Escherichia coli using AHMMCE as substrate after 15 mins by medium throughput fluorescent assay
T1 sequence (Q99685 whole entry): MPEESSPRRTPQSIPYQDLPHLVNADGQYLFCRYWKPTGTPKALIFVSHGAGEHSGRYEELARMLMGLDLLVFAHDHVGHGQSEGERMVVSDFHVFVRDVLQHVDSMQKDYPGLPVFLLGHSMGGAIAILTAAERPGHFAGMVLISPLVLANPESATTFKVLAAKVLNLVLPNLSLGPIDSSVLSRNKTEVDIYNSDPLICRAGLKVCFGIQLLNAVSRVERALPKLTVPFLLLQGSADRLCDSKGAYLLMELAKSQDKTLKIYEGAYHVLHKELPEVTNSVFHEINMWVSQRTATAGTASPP

Chain of Cannabinoid receptor 1 (P20272 whole entry): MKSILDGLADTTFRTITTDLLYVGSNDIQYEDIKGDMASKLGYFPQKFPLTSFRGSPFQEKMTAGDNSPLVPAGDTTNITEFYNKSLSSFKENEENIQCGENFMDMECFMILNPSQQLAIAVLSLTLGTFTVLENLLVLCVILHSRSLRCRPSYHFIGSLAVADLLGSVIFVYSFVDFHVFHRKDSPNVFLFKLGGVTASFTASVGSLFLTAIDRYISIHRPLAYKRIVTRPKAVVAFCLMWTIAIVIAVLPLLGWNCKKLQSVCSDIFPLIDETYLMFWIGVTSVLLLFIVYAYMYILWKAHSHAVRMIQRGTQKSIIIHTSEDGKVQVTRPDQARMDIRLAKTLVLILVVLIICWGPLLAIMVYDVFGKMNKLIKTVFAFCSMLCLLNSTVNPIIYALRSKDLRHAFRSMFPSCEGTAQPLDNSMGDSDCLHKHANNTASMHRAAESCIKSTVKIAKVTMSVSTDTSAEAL
Chain of Cannabinoid receptor 2 (P47936 whole entry): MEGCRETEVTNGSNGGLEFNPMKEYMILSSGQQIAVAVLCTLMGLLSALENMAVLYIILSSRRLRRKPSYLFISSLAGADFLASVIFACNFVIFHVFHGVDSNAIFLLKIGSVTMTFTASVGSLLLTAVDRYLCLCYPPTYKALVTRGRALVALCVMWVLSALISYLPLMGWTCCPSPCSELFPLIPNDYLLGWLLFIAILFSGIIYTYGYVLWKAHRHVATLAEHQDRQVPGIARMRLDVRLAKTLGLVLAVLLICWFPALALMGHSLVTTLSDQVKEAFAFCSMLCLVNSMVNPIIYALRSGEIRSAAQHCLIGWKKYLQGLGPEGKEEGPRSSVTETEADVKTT

Structure (SMILES)	IC50 [1]	Ki [2]	Ki [3]	further results
O=S(=O)(F)CCCCCCc1ccccc1	37.7 nM	–	–	–
O=S(=O)(F)CCCCOc1ccc(OCc2ccccc2)cc1	1.2 nM	203 nM	104 nM	–
O=S(=O)(F)CCCc1ccccc1	205 nM	–	–	–
O=S(=O)(F)CCCCCCCc1ccccc1	37 nM	–	–	–
O=S(=O)(F)CCCCCCCCc1ccccc1	176 nM	–	–	–
O=S(=O)(F)CCCCCCCc1ccccc1OCc1ccccc1	4.3 nM	–	–	–
O=S(=O)(F)CCCCCCCc1ccccc1O	1.2 nM	–	–	–
O=S(=O)(F)CCCCCCCc1ccc(O)cc1	–	698 nM	163 nM	–
O=S(=O)(F)CCCCCc1ccc(OCc2ccccc2)cc1	1.5 nM	194 nM	118 nM	–
O=S(=O)(F)CCCCCc1ccccc1	50.4 nM	–	–	–
O=S(=O)(F)CCCCCc1ccc(O)cc1	2.8 nM	577 nM	192 nM	Activity [4]: 8%; IC50 [5]: 5.1 nM
O=S(=O)(F)CCCCc1ccccc1	88.2 nM	–	–	–
O=S(=O)(F)CCCCCCCc1cccc(OCc2ccccc2)c1	–	99 nM	335 nM	–
COS(=O)(=O)CCCCCCCc1ccc(OCc2ccccc2)cc1	269 nM	–	–	IC50 [6]: > 5000 nM
O=S(=O)(F)CCCCCCCc1cccc(O)c1	2.5 nM	–	–	–
